The values below come from ChEMBL document CHEMBL1124062, “Structure-affinity relationships of arylquinolizines at alpha-adrenoceptors” (J Med Chem, 1988).

SMILES strings stand for the structures.

In series [1] the target is T1, Alpha-1A adrenergic receptor (Bos taurus, UniProt P18130).
T1 sequence (P18130 whole entry): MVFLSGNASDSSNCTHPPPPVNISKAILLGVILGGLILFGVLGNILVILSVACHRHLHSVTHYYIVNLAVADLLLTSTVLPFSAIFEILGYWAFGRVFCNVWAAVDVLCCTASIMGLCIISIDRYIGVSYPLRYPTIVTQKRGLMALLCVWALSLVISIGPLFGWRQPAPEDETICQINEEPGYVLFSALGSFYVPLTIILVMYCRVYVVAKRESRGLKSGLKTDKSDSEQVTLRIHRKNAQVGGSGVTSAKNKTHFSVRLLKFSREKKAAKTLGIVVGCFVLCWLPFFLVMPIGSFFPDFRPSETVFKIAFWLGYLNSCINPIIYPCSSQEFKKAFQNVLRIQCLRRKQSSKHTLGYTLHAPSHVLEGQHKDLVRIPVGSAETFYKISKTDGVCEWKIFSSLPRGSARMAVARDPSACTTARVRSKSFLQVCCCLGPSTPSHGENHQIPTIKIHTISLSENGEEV
As to the kind of experiment: Compound was evaluated for log 1/Ki at alpha-1 adrenergic receptor. Conditions: read-out: Log 1/Ki (converted). In short, it runs like this: (§1)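 Membranes from calf cerebral cortex as the receptor source. Alpha1 sites labelled with [3H]prazosin and alpha2 sites with [3H]clonidine. Affinity measured as displacement of each radioligand.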

Series [2] can be described thus: Partition coefficient (logD) (octanol/phosphate buffer). It counts as physicochemical. In short, it runs like this: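 Shake-flask partition between octanol and pH 7.4 phosphate buffer of ionic strength 0.1 as the aqueous phase. Compound level in each phase read by UV absorption.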
In series [3] the target is T2, Alpha-2A adrenergic receptor (Bos taurus, UniProt Q28838).
T2 sequence (Q28838 whole entry): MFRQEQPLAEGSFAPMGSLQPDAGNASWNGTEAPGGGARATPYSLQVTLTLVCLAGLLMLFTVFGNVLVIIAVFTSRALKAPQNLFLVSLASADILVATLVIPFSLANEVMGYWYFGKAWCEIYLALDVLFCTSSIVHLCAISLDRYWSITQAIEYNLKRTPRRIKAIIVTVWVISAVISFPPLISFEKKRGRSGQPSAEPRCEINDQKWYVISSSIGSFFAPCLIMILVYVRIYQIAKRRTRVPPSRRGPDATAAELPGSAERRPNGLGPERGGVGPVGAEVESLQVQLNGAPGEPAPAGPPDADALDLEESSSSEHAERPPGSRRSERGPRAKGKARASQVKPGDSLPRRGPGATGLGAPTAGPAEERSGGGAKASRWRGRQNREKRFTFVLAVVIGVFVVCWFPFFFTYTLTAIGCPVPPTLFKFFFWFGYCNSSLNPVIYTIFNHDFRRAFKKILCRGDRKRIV
Put plainly: Compound was evaluated for log 1/Ki at alpha-2 adrenergic receptor. As to conditions: read-out: Log 1/Ki (converted). A digest of the protocol:
as §1

Series [4] deals with T1, Alpha-1A adrenergic receptor. As to the kind of experiment: Affinity to alpha-1 adrenergic receptor by the displacement of [3H]-prazosin from calf cerebral cortex membranes. The series is classed as tissue-based. In short, it runs like this:
as §1
On the technique in general: Displacement assays read how much labelled ligand stays bound in the presence of the test substance.

Series [5] deals with T2, Alpha-2A adrenergic receptor. Put plainly: Affinity to alpha-2 adrenergic receptor by the displacement of [3H]clonidine from calf cerebral cortex membranes. It counts as tissue-based. A digest of the protocol:
as §1

The nature of series [6]: Selectivity expressed as the ratio of Ki of [3H]prazosin to Ki of [3H]-clonidine.

One may read the logD as the decadic logarithm of the distribution of all forms, ionised or not, between an organic phase and buffer at a given pH. A high value points to higher lipophilicity.

With `c1ccc2c3c(oc2c1)C1CCCCN1CC3` (stereo not drawn), the Ki in series [1] was 110 nM; in series [3], 16.2 nM; in series [4], 110 nM; in series [5], 16.2 nM. For the same molecule, the log distribution coefficient (logD) in series [2] is 1.8. Besides, in series [6], the Selectivity was 6.8.
`Nc1nc2c(s1)CCN1CCCCC21` (stereo not drawn): the Ki in series [1] is 2820 nM; in series [3], 347 nM; in series [4], 2800 nM; in series [5], 350 nM. In series [2], the logD stood at 0.39. Further, in series [6], the Selectivity is 8.
On to `c1cc2c(s1)C1CCCCN1CC2` (stereo not drawn), for which the Ki in series [1] was 1100 nM; in series [3], 195 nM; in series [4] it was 1100 nM; in series [5], 195 nM. The same molecule had a pH-dependent lipophilicity (logD) in series [2] of 1.51. Moreover, the Selectivity in series [6] came out at 5.6.
Take `c1ccc2c3c([nH]c2c1)C1CCCCN1CC3` (stereo not drawn): the logD in series [2] is 1.83.
As to `c1[nH]nc2c1CCN1CCCCC21` (stereo not drawn), the Ki in series [1] was 24000 nM; in series [3] it was 9550 nM; in series [4], 24000 nM; in series [5], 9600 nM. The logD in series [2] amounted to 0.16. For the same molecule, the Selectivity in series [6] is 2.5.
As to `c1ccc2c3c(sc2c1)C1CCCCN1CC3` (stereo not drawn), the Ki was 16.2 nM in series [1], 4.27 nM in series [3], 16.1 nM in series [4] and 4.3 nM in series [5]. Besides, the logD in series [2] was found to be 2.09. In series [6], the Selectivity was 3.7.
`c1cnc2[nH]c3c(c2c1)CCN1CCCCC31` (stereo not drawn): the Ki in series [1] is 537 nM; in series [3] it was 661 nM; in series [4], 540 nM; in series [5] it was 660 nM. Moreover, in series [2], the logD was determined as 0.16. Also, the Selectivity in series [6] is 0.8.
Regarding `c1cnc2c(c1)CCN1CCCCC21` (stereo not drawn), the Ki is 3240 nM in series [1], 2000 nM in series [3], 3250 nM in series [4] and 2000 nM in series [5]. The molecule further came in with a logD in series [2] of 0.39. For the same molecule, the Selectivity in series [6] amounted to 1.6.
